Only some compounds are listed: those with a hit (about 2.7% of all), similar ones and a draw of the others.
RAM network inh = inhibitors of the yeast RAM network, primary screen, dse1pr::URA3 reporter, 5-FOA selection; S. cerevisiae dse1pr::URA3 reporter, 5-FOA growth OD615, 2 d; analog-sensitive cbk1-as2 kinase mutant strain; inhibition, % at 50 µM; 190,000 tested, 1.8% active; AID 868, 2007;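 active means inhibition above a set limit, 3 SD over mean compound inhibition, cut at about 8.4% in these data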;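 further: 0% = DMSO-only wells with no growth and 100% = 10 µM 1-NA-PP1 full growth; inhibition rescues growth on 5-FOA so higher OD means more RAM inhibition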
Phagocyt inh = inhibitors of macrophage phagocytosis, primary screen, imaging, J774A.1 cells, IgG beads. 110,000 tested, 0.07% active. AID 1029, 2008. J774A.1 macrophage IgG-bead phagocytosis. inhibition, % at 5 µM;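 active means inhibition above the mean of the plate negative controls plus 5 SD, cut at about 13% in these data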;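 further: phagocytic index as fraction of beads internalized from green versus red external bead signal; plate controls were DMSO negative control for no effect and cytochalasin-D positive control for full effect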
Yeast lifespan up = compounds extending yeast replicative lifespan, primary screen, S. cerevisiae, OD615; S. cerevisiae growth with nicotinamide; deaD strain in restrictive glucose medium; inhibition of the nicotinamide effect, % at 10 µM; 130,000 tested, 0.68% active;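 active means inhibition above a set limit, placed 3 SD over the median of all compounds, cut at about 26% in these data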;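 further: 0% = nicotinamide-treated wells and 100% = cells grown without nicotinamide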
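assay system = DeaD-strain S. cerevisiae | buffer or medium = restrictive glucose medium | reagent = 1.5 mM nicotinamide | compound = 10 µM single point, 0.25% DMSO | incubation = 48 h compound exposure at 30 °C, humidified | signal = OD615 measurement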
Yeast growth inh = growth inhibitors of yeast BB579 in restrictive medium, primary screen, yeast lifespan-shortening project, S. cerevisiae | OD615, 48 h | inhibition, % at 10 µM | 140,000 tested, 0.51% active;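 active means inhibition above a set limit, 3 SD over the mean compound inhibition, cut at about 44% in these data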
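Material: Saccharomyces cerevisiae DeaD strain BB579, replicative lifespan model yeast; buffer or medium: CSMM-D restrictive synthetic medium containing dextrose (glucose); compound: 10 µM single dose, DMSO 0.25%; timing: 48 h compound exposure at 30 °C after 4 h preincubation; signal: turbidity as optical density at 615 nm; benchmarks: positive control amphotericin B 10 µg/mL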
* = called active by the depositor.

COc1cc(-c2nnc(SCc3ccccc3Cl)o2)cc(OC)c1OC was read as RAM network inh 11*, Phagocyt inh -5, Yeast lifespan up -8 and Yeast growth inh -81.
CCOC(=O)c1ccc(N=c2sc(C(=O)OC)cc(=O)n2CCCN2CCOCC2)cc1 was read as RAM network inh 0, Phagocyt inh 0, Yeast lifespan up -9 and Yeast growth inh -51.
Screening CCOc1ccc(C2=Nc3ccc(Br)cc3C(c3ccc(N4CCOCC4)cc3)=NN2)cc1 returned RAM network inh 10*, Phagocyt inh -7, Yeast lifespan up 0 and Yeast growth inh -25.
CCc1cc2cc3c(cc2nc1SCC(=O)Nc1cc(OC)c(OC)cc1C(=O)O)OCO3 was read as RAM network inh 9.5*.
O=C1c2nccnc2C(=O)N1c1ccc(F)cc1 was read as RAM network inh 2.
For CC(C)(Oc1ccc(Cl)cc1)C(=O)NC1=NN(c2ccccc2)C(=O)C1 the results were RAM network inh 1, Phagocyt inh -7, Yeast lifespan up -11 and Yeast growth inh 96*.
`S=C(Nc1ccc(N2CCOCC2)cc1)Nc1ccc2nc(-c3ccco3)c(-c3ccco3)nc2c1` gave RAM network inh 3, Phagocyt inh 0, Yeast lifespan up 37* and Yeast growth inh -94.
`CCCn1c(SCC(=O)Nc2ccc(C(=O)Nc3ccccc3OC)cc2)n[nH]c1=O` gave RAM network inh 9.2*.
For O=[N+]([O-])c1ccc(CN2CCCCCC2)s1 the results were RAM network inh -1, Phagocyt inh -7, Yeast lifespan up 4 and Yeast growth inh 54*.
COc1ccc(N2C(=O)N(Cc3cccc(F)c3)c3ccccc3S2(=O)=O)cc1 was read as RAM network inh 8.8*.
Screening CCC(C)NS(=O)(=O)c1ccc(NC(=O)C(Sc2ccccc2)c2ccccc2)cc1 (configuration not stated) returned RAM network inh 1, Phagocyt inh -5, Yeast lifespan up 4 and Yeast growth inh -9.
Screening O=C(NCc1ccccc1)c1cccc(COc2ccccc2Cl)c1 returned RAM network inh 8.6*, Phagocyt inh -2, Yeast lifespan up -12 and Yeast growth inh -27.
O=C(CCCSc1nnnn1-c1ccccc1)c1ccc(F)cc1 was read as RAM network inh 7, Yeast lifespan up -18 and Yeast growth inh 7.
For CC(NC(=S)NCCCN1CCOCC1)C12CC3CC(CC(C3)C1)C2 (configuration not stated) the results were RAM network inh 1.
`CN1C(=O)c2ccc(N(C)C)cc2C1=O` gave RAM network inh 0 and Yeast growth inh 21.
For N#CCC(=O)c1ccccc1Oc1ccc(Cl)cc1 the results were RAM network inh 0.
Screening Cc1cc(NC(=O)COC(=O)c2ccccc2[N+](=O)[O-])no1 returned RAM network inh 4.
`CCNC(=O)COC(=O)COc1ccc(Cl)cc1C` gave RAM network inh 1, Phagocyt inh -1, Yeast lifespan up -12 and Yeast growth inh -74.
Screening COc1ccc(C(=O)Nc2ccc(C(=O)OCC(=O)c3ccccc3)cc2)cc1 returned RAM network inh 1, Phagocyt inh 0, Yeast lifespan up -18 and Yeast growth inh -13.
`O=C(c1ccc(C(=O)N2CCCc3ccccc32)s1)N1CCCc2ccccc21` gave RAM network inh 0, Yeast lifespan up -17 and Yeast growth inh 84*.
CC(C)Cc1nc(N2CCN(C(=O)c3ccco3)CC2)c(C#N)c2c1CCC2 was read as RAM network inh 9.2*, Phagocyt inh 3, Yeast lifespan up -19 and Yeast growth inh -25.
COCCCn1c(SCC(=O)N2CCc3ccccc32)nnc1-c1ccco1 was read as RAM network inh 8.6* and Yeast growth inh -1.
For Cc1ccc(NC(=O)c2ccc(CSc3nnc(C)s3)cc2)cc1 the results were RAM network inh 5, Yeast lifespan up -10 and Yeast growth inh -39.
C=CCN(CC=C)c1cnn(-c2nc3ccccc3[nH]2)c(=O)c1Cl was read as RAM network inh 1, Phagocyt inh 2, Yeast lifespan up 10 and Yeast growth inh -43.
For COc1cc(S(=O)(=O)NCC2CCCO2)ccc1Br (configuration not stated) the results were RAM network inh 0, Phagocyt inh 0, Yeast lifespan up 0 and Yeast growth inh -32.
`CC(C)CCSc1nc(N2CCOCC2)c2c(c1C#N)CC(C)(C)OC2` gave RAM network inh 10*, Phagocyt inh -1, Yeast lifespan up -2 and Yeast growth inh -43.
Nc1c(C(=O)NCc2ccc3c(c2)OCO3)c2nc3ccccc3nc2n1CCCN1CCOCC1 was read as RAM network inh 9.8*, Phagocyt inh -3, Yeast lifespan up -25 and Yeast growth inh -36.
Screening CN1C/C(=C/c2cccnc2)C(=O)/C(=C/c2cccnc2)C1 returned RAM network inh 0, Phagocyt inh -1, Yeast lifespan up 51* and Yeast growth inh -14.
`CCN(CC)c1ccc(NC(=O)c2ccccc2OCC(=O)OC)cc1` gave RAM network inh 3.
For Cc1nc2ccccc2c2c1C(=O)N(C)C2=O the results were RAM network inh 0, Phagocyt inh -1, Yeast lifespan up -9 and Yeast growth inh 66*.
`Cc1ccc(S(=O)(=O)N2CCC(C(=O)N/N=C/c3cccnc3)CC2)cc1` gave RAM network inh 3, Phagocyt inh -1, Yeast lifespan up -1 and Yeast growth inh -60.
Screening Cc1ccc(S(=O)(=O)N2CCCC2C(=O)OCc2ccccc2)cc1 (configuration not stated) returned RAM network inh 9.4*, Phagocyt inh -3, Yeast lifespan up 8 and Yeast growth inh -10.
COc1ccc(C(=O)OC/C(O)=C(\C#N)c2nc3ccccc3[nH]2)cc1S(=O)(=O)N1CCOCC1 was read as RAM network inh 5, Phagocyt inh 1, Yeast lifespan up 7 and Yeast growth inh -32.
For O=C(CSc1nnc(-c2ccco2)o1)c1ccc[nH]1 the results were RAM network inh 0.
For Cc1ccc(SCc2ccc(C(=O)Nc3cccc([N+](=O)[O-])c3)cc2)cc1 the results were RAM network inh 9.6*, Yeast lifespan up -8 and Yeast growth inh -35.
For C=CCn1c(SCC(=O)c2c(N)n(CCC)c(=O)n(C)c2=O)nnc1-c1ccncc1 the results were RAM network inh 3.
`CC(=O)c1ccc(N2CCN(C(=O)CCCc3nc4ccccc4s3)CC2)cc1` gave RAM network inh 9.3*, Yeast lifespan up 2 and Yeast growth inh -34.
For CC(C)CC(C(=O)O)N(Cc1ccccc1)Cc1ccccc1 (configuration not stated) the results were RAM network inh 2 and Yeast growth inh -26.

Bioassay records: PubChem, several laboratories
